Only some compounds are listed: those with a hit (about 5.4% of all), similar ones and a draw of the others.
aSyn 5UTR inh: MLPCN primary screen, SNCA 5' untranslated region | inhibition, % (tested at 7.5 µM) | alpha-synuclein 5'UTR reporter, inhibitor activity | hit rate 0.82% among 300,000 | AID 1813, 2009; in the data active = inhibition above about 60%; inconclusive = no clear call, values can overlap the other calls;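 note: H4 neuroglioblastoma cells stably carrying SNCA 5'UTR luciferase fusion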
Mdm2-MdmX inh: inhibitors of human Mdm2-MdmX association, primary screen, cell-based, luminescence, split luciferase, SaOS-2, uHTS. inhibition, % at 8 µM. AID 485346, 2010. Protein Mdm4 (Homo sapiens) + E3 ubiquitin-protein ligase Mdm2 (Homo sapiens), …. SaOS-2 split-luciferase Mdm2/MdmX complementation. hit rate 3% among 330,000;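 active = inhibition of at least 50% at 8 µM in the primary screen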
Target sequence (O15151 whole entry, looked up): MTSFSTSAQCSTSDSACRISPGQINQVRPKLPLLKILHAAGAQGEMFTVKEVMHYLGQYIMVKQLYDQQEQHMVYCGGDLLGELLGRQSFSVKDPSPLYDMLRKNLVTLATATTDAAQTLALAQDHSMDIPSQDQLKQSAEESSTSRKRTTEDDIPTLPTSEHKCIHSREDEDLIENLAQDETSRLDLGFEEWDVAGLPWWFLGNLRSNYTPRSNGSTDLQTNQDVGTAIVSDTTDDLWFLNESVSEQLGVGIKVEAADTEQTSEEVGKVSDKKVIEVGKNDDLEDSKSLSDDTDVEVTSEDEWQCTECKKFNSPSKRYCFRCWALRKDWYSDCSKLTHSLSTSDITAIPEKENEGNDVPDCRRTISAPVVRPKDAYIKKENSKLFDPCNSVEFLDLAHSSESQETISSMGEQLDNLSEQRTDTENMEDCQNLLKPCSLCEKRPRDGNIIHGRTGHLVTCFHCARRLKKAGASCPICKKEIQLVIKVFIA
Target sequence (Q00987 whole entry, looked up): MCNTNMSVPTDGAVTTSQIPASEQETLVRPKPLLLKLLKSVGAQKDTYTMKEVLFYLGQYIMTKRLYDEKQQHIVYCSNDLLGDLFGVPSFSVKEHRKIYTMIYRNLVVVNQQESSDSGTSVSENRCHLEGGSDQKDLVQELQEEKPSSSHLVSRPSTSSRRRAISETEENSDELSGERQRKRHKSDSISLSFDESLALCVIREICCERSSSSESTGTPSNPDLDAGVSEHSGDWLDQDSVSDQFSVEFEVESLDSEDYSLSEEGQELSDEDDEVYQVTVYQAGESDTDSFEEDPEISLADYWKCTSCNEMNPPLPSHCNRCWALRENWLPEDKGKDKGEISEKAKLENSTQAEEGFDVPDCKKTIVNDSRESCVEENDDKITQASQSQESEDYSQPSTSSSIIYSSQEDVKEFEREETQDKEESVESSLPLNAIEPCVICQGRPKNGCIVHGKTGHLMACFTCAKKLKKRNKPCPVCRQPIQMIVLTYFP
SKKanGAS inh: S. pyogenes SKKanGAS growth inhibitors in kanamycin, primary screen, streptokinase expression inhibitor project, SKKanGAS strain, BacTiter-Glo luminescence; inhibition, % at 7.5 µM; 6 h; hit rate 1.3% among 300,000;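 active = mean replicate score, as percent of positive control median, at least 50; inconclusive = mean below 50 but one replicate at or above 50; inactive = mean and every replicate below 50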;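 note: strain carries kanamycin resistance gene driven by streptokinase promoter and grows in 40 µg/ml kanamycin; loss of luminescence reflects streptokinase promoter inhibition or plain growth inhibition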
CSC inhib: cancer stem cell viability inhibitors, primary screen, luminescence. cancer stem cell-like cells viability. inhibition, % at 7.5 µM. hit rate 1.1% among 300,000; in the data active = inhibition above about 75%; inconclusive = no clear call, values can overlap the other calls; tested in HMLE shEcad cells
T cruzi repl: inhibitors of intracellular T. cruzi growth, primary screen, luminescence, NIH3T3 host cells; T. cruzi beta-gal in NIH3T3, 90 h; inhibition, % (no concentration beside the values); hit rate 1.4% among 300,000; AID 1885, 2009;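 active = mean inhibition across valid replicates above about 55%, limit read from the data; inconclusive = mean below that limit but half or more replicates reach it; inactive = mean below it, under half of replicates reach it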;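 note: signal also drops with host cell toxicity which is not excluded here; higher percent means less beta-gal luminescence so fewer parasites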
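assay system = mouse NIH/3T3 fibroblasts infected with β-gal-expressing T. cruzi Tulahuen C4 | input = 5,000 NIH/3T3 host cells per well | buffer or medium = DMEM plus 2% FBS | timing = 3 h host attachment, then at least 90 h co-culture | measured by = GalScreen luminescence, 60 min | evaluation = luminescence reflecting intracellular parasite burden, expressed as percent inhibition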
Numbers stand for hits; i = inactive; ? = inconclusive; nt = no result shown.

SMILES | aSyn 5UTR inh | Mdm2-MdmX inh | SKKanGAS inh | CSC inhib | T cruzi repl
CCN1C(=NCCCCO)N[C@@H](c2cccc(C(F)(F)F)c2)C(C(=O)OC)=C1C | i | i | i | i | i
Cc1ccc(C(C(=O)NC(C)(C)C)N(CC2CCCO2)C(=O)c2csnn2)cc1 (centres undefined) | i | i | i | i | i
COc1ccccc1NC(=O)CCCc1nnc2n(C)c(=O)c3sccc3n12 | i | i | i | i | i
COc1ccccc1-c1nnc2sc(-c3cc4ccccc4o3)nn12 | 76.3 | i | i | i | i
Clc1ccccc1-c1ncc2ccccn12 | i | i | i | i | 57.1
Oc1ccccc1/C=N/NC(=S)NC1CC2CCC1C2 (centres undefined) | i | i | 70 | i | i
CC(CCc1ccccc1)NC(=O)COC(=O)C12CC3CC(CC(Br)(C3)C1)C2 (centres undefined) | i | i | i | i | i
COc1ccc(S(=O)(=O)Nc2ccc3c(c2)C(=O)N([C@H](C)CO)C[C@H](C)[C@@H](CN(C)C(=O)Nc2ccccc2)O3)cc1 | nt | i | nt | i | nt
C[C@H]1CN([C@@H](C)CO)C(=O)Cc2cc(NC(=O)CCC(F)(F)F)ccc2O[C@H]1CN(C)S(C)(=O)=O | nt | i | nt | nt | nt
COCc1cc(=O)[nH]c(Nc2nc3ccccc3o2)n1 | i | i | 53 | i | i
Cn1cc(S(=O)(=O)NCc2ccc3c(c2)OCO3)c(C(F)(F)F)n1 | i | i | i | i | i
Cc1cccc(C)c1OC(=O)C(c1ccccc1)c1ccccc1 | i | i | 70.9 | nt | i
Cc1ccc(C(=O)COC(=O)c2cccc(NC(=O)c3ccc([N+](=O)[O-])cc3[N+](=O)[O-])c2)cc1 | i | i | i | i | 71
CN1c2ccsc2/C(=N/Nc2ccc(F)cc2)CS1(=O)=O | i | i | nt | i | 64
COc1ccc(-c2nc(NC(=O)Cn3c(=O)oc4ccccc43)sc2C)cc1 | i | i | i | i | i
CCCOc1ccc(/C=N/Nc2ccccc2[N+](=O)[O-])c(O)c1 | 62 | i | i | nt | i
S=C(Nc1ccc(Br)cc1)N1CCn2cccc2C1c1cccnc1 (centres undefined) | i | nt | i | nt | 79
CC(C)c1ccc(NC(=O)NC2CCN(CC(=O)Nc3cccc4ccccc34)CC2)cc1 | i | i | i | i | 56
COc1ccc(N=Nc2n(C)c3ccccc3[n+]2C)cc1 | 103 | nt | i | nt | 64
O=C(Nc1ccc(F)c(Cl)c1)C1CCCN(c2cnccn2)C1 (centres undefined) | i | i | i | i | 61
Cc1ccc(N(C)S(=O)(=O)c2ccc3c(c2)CC(C)N3C(=O)C2CC2)cc1 (centres undefined) | i | i | 101.9 | i | i
O=[N+]([O-])/C=C/c1cn(Cc2ccc(Cl)cc2)c2ccccc12 | 64.9 | i | i | 98.7 | i
Cn1cc(S(=O)(=O)N2CCN(c3cccc(Cl)c3)CC2)c(=O)n(C)c1=O | i | i | i | i | i
CC(C)C(NC(=O)C12CC3CC(CC(C3)C1)C2)C(=O)N/N=C/C1=C(N2CCOCC2)C(=C\c2cccc([N+](=O)[O-])c2)/CC1 (centres undefined) | i | i | i | nt | 56
COc1ccc(C(=O)NC(=S)Nc2ccc(N3CCOCC3)c(Cl)c2)cc1[N+](=O)[O-] | i | i | 68 | i | i
SMILES | aSyn 5UTR inh | Mdm2-MdmX inh | SKKanGAS inh | CSC inhib | T cruzi repl
CCC(C)(CC(=O)Nc1nccs1)c1ccccc1 (centres undefined) | i | i | i | i | i
CC(NC(=O)Nc1ccc(Cl)cc1)c1ccccc1 (centres undefined) | i | i | i | i | i
Cc1occc1C(=O)N=Nc1c(O)[nH]c2ccc(Br)cc12 | i | i | i | i | i
Cc1ccccc1C1C(C#N)=C2N=C(N)c3c(sc4c3CCCCC4)N2C2=C1C(=O)CC(C)(C)C2 (centres undefined) | i | i | i | i | 58
COc1ccc(C2=NN(C(=O)CSc3cn(C)c4ccccc34)C(c3ccc(OC)cc3)C2)cc1 (centres undefined) | i | i | i | i | i
Oc1c(C(Nc2nccs2)c2ccc(C(F)(F)F)cc2)ccc2cccnc12 (centres undefined) | i | nt | 91 | nt | i
O=C1S/C(=C\c2ccccc2)C(=O)N1CC(O)Cn1c2ccccc2c2ccccc21 (centres undefined) | i | nt | i | i | 58
N=c1cc(C2(O)CCCCC2)n2c(nc3ccccc32)s1 | i | i | i | i | i
C=CCc1ccc(OCCCCN2CC(C)OC(C)C2)c(OC)c1 (centres undefined) | i | i | i | i | i
CCCSC1=C(C#N)C(c2ccc(OC)cc2)C2=C(CC(C)(C)CC2=O)N1 (centres undefined) | i | i | i | i | i
O=C(c1cc(N2C(=O)C3C4CCC(C4)C3C2=O)ccc1Cl)N1CCN(c2ccccc2F)CC1 (centres undefined) | i | i | i | i | i
Cc1cccc(C)c1NC(=O)CN(C)CC(=O)Nc1sc2c(c1C(N)=O)CCC2 | i | i | 50 | nt | i
CCOC(=O)c1sc(NC(=O)c2ccc(S(=O)(=O)N(C)C)cc2)cc1C | i | i | i | i | 65.3
Cc1nn(-c2ccccc2)c(C)c1/C=N/NC(=O)c1cc(C(C)(C)C)[nH]n1 | i | i | i | i | i
CC(C)/C(=N/Nc1ccccc1[N+](=O)[O-])c1ccccc1 | i | i | 56.1 | i | i
O=C(COc1ccc(Cl)cc1)NNC(=O)c1ccccn1 | i | i | i | i | i
COc1ccc(OCC(=O)Nc2ccccc2C(=O)NC2CC2)cc1 | nt | i | nt | nt | nt
COc1ccc(-c2nnc3sc(C4CCCCC4)nn23)cc1OC | 65.3 | i | i | i | i
Cn1c(=O)c([N+](=O)[O-])c(NCCc2ccccc2)c2ccccc21 | i | i | i | i | 59
O=C(COC(=O)C12CC3CC(CC(C3)C1)C2)Nc1nccs1 | i | i | i | i | i
O=C(CCCN1C(=O)/C(=C/c2ccccc2Cl)SC1=S)NNC(=O)c1ccc(Cl)cc1 | 65 | i | i | i | i
Cc1cc[n+](CC(=O)c2ccc3c(c2)OCCO3)cc1 | i | i | i | i | i
Cc1cc(C(=O)Nc2cccc(C(=O)O)c2)oc1C | 87 | i | i | i | i
Cc1cc(C)c(NC(=O)CC(=O)c2ccccc2)c(Cl)c1 | i | i | i | i | i
CCCc1nc2ccccc2c(=O)n1/N=C/c1c(C)[nH]n(-c2ccc(C)cc2)c1=O | i | i | 97 | i | i
SMILES | aSyn 5UTR inh | Mdm2-MdmX inh | SKKanGAS inh | CSC inhib | T cruzi repl
CC(C)[C@@H](C(=O)NC1CCCC1)N1C(=O)N2CCc3c([nH]c4ccccc34)[C@@]2(C)C1=O | i | i | 68 | i | i
COc1ccc(NC(=O)C(=O)NCC(c2ccco2)N2CCc3ccccc32)cc1 (centres undefined) | 84.9 | i | i | i | i
CCC1(c2ccc(F)cc2)NC(=O)N(CC(=O)Nc2cccnc2Cl)C1=O (centres undefined) | i | i | i | nt | i
CCCCn1c(O)c(C(CC)=Nc2ccc3c(c2)CCC3)c(=O)[nH]c1=O | i | i | 53 | i | i
Cc1ccccc1CS(=O)(=O)Cc1ccc(C(=O)NC2CCCCC2)o1 | i | i | i | i | i
CC(C)n1cc(CN2CCN(C)C(CCO)C2)c2ccccc21 (centres undefined) | i | i | i | i | 59
CN(C)S(=O)(=O)c1ccc(NC(=O)CCCNC(=O)c2ccc(Cl)cc2)cc1 | i | i | i | i | i
CSc1ncccc1C(=O)Nc1nc2ccc(Oc3ccccc3)cc2s1 | i | i | i | 78 | i

Screening data as filed in PubChem.
